KDM4C inh: inhibitors of human demethylase GASC-1 KDM4C. AID 720574. GST-KDM4C 2-372, H3K9me3 peptide, LANCE TR-FRET. inhibition, % at 12.5 µM. Q9H3R0. hit rate 0.15% among 96,000;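 active = mean replicate inhibition above about 25%, with at least 55% of replicates also reaching it, limit read from the data, passing the limit was not always enough; inconclusive = only one of those two conditions met; inactive = neither condition met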
Target sequence (Q9H3R0 2-372 limits assumed): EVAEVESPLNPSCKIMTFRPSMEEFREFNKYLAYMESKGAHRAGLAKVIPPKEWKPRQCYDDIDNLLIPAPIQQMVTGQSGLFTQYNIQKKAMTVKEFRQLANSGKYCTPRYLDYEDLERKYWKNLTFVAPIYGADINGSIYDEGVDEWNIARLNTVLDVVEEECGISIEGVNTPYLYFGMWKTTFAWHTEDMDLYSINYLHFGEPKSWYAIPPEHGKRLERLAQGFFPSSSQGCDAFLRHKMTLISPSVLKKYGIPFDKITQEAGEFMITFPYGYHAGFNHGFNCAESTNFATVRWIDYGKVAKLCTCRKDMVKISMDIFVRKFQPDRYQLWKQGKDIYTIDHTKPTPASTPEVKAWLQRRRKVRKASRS
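System: N-terminal GST-fused human GASC-1 (KDM4C) fragment, residues 2-372 / Amount: 10 nM GST-KDM4C in enzyme reaction / Also added: H3K9me3 peptide with Fe(II)/2OG / Times: 30 min demethylation and 1 h detection at room temperature / Signal: LANCE TR-FRET / Read-out basis: Fall in 671/618 emission ratio as inhibition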
IDH1 mut inh: inhibitors of human IDH1 R132H. O75874. IDH1 R132H reductase, diaphorase/resazurin fluorescence, 60 min. inhibition, % at 10 µM. hit rate 0.18% among 70,000. AID 624101; in the data active = inhibition above about 34%; inconclusive = no clear call, values can overlap the other calls; inactive = below about 11%;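 also: 0% = DMSO and 100% = no enzyme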
Pf Dd2 growth: blocks growth of Plasmodium falciparum Dd2 parasites; activity change, % at 10 µM; P. falciparum Dd2 growth, SYBR Green, 72 h; stronger effect = lower value; hit rate 2.3% among 94,000; AID 1159554; in the data active = activity change below about -80%; inconclusive = no clear call, values can overlap the other calls
T cruzi growth-1: T. cruzi proliferation inhibition | T. cruzi beta-gal in NIH3T3, GalScreen luminescence, 90 h | inhibition, % at 8.34 µM | hit rate 5.9% among 77,000;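 active = mean inhibition above about 93%, with at least 55% of replicates each passing it, limit read from the data, passing the limit was not always enough; inconclusive = only one of those two conditions holds; inactive = neither condition holds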
T cruzi growth-2: inhibitors of T. cruzi proliferation; shares compounds with T cruzi growth-1; T. cruzi beta-gal in NIH3T3, GalScreen luminescence, 90 h; inhibition, % at 8.35 µM; hit rate 72% among 5,600; AID 651739;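 active = mean replicate inhibition above about 95% and at least 55% of replicates individually reaching it, limit read from the data; inconclusive = only one of the two criteria is met; inactive = neither criterion is met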
T cruzi growth-3: inhibitors of T. cruzi proliferation | AID 651740 | T. cruzi beta-gal in NIH3T3, GalScreen luminescence, 90 h | shares compounds with T cruzi growth-1 | hit rate 21% among 5,600 | inhibition, % at 2.09 µM;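 active = mean inhibition above about 95%, with at least 55% of replicates also reaching it, limit read from the data; inconclusive = meets just one of the two conditions; inactive = meets neither condition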;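 also: plate controls were neutral control median for no effect and positive control median for full effect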
NIH3T3 tox: cytotoxicity in mouse NIH/3T3 fibroblasts; shares compounds with T cruzi growth-1; NIH/3T3 viability, CellTiter-Glo ATP luminescence, 90 h; cytotoxicity (signal decrease), % at 8.35 µM; hit rate 14% among 5,600; AID 651742;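 active = mean signal decrease across replicates above about 35% based on untreated-well scatter, with enough replicates individually passing, limit read from the data; inconclusive = no rule stated though some were filed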;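 also: 0% = median of neutral control wells and 100% = median of positive control wells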
NIH3T3 tox 2: NIH/3T3 (mouse) viability loss; shares compounds with T cruzi growth-1; NIH/3T3 viability, CellTiter-Glo ATP luminescence, 90 h; inhibition, % at 24.9 µM; hit rate 56% among 5,600; AID 651744;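 active = mean loss of cell viability signal at or above a set limit, and enough replicates individually reaching it; inconclusive = meets only the mean limit or only the replicate share; inactive = meets neither condition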;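 also: 0% = median of neutral control wells and 100% = median of positive control wells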
* hit, by the source's call; ? = inconclusive; / = no result shown. An excerpt weighted towards active compounds, which were near 5.9% of everything screened.

SMILES | KDM4C inh | IDH1 mut inh | Pf Dd2 growth | T cruzi growth-1 | T cruzi growth-2 | T cruzi growth-3 | NIH3T3 tox | NIH3T3 tox 2
COc1ccccc1-c1ccc([C@H]2[C@H](CO)N3CCCCN(C(=O)c4cccnc4)C[C@@H]23)cc1 | 0 | / | -15 | 97* | ? | 70 | ? | 39*
c1ccc(CNc2nc3ccccc3n2CCN2CCCCC2)nc1 | / | 0 | / | / | / | / | / | /
C[C@@H]1CCCCO[C@H](CN(C)C(=O)Nc2cccc3ccccc23)[C@@H](C)CN([C@H](C)CO)C(=O)c2cc(NC(=O)Cc3ccccc3)ccc2O1 | -2 | 0 | -39 | 23 | / | / | / | /
C[C@H](CO)N1C[C@H](C)[C@H](CN(C)Cc2ccc3c(c2)OCO3)OCCCC[C@H](C)Oc2ccc(NC(=O)Nc3ccc(C(F)(F)F)cc3)cc2C1=O | 0 | / | -71 | ? | 104* | 113* | 124* | 104*
CCCNC(=O)C[C@@H]1C[C@H]2c3cc(NC(=O)Nc4ccc(OC)cc4)ccc3O[C@H]2[C@@H](CO)O1 | -1 | 0 | -5 | 43 | / | / | / | /
Cc1ccc(S(=O)(=O)N(C)C[C@H]2OCCCC[C@@H](C)Oc3ccc(NC(=O)Nc4ccccc4)cc3C(=O)N([C@H](C)CO)C[C@H]2C)cc1 | -1 | -1 | -87* | 113* | 109* | 108* | -8 | 7
COC(=O)c1ccc(CN2CC(=O)N3[C@H](C2)[C@@H](c2ccc(-c4ccccc4F)cc2)[C@@H]3CO)cc1 | 1 | / | -3 | / | / | / | / | /
C[C@@H]1CN([C@H](C)CO)C(=O)c2cc(NC(=O)Nc3ccc(C(F)(F)F)cc3)ccc2O[C@@H](C)CCCCO[C@@H]1CN(C)CC1CCCCC1 | -4 | -3 | -64 | ? | ? | 112* | 118* | 105*
CCCC(=O)N1CCC2(CC1)CN(Cc1nccs1)[C@H](CO)c1[nH]c3cc(OC)ccc3c12 | -1 | / | -43 | / | / | / | / | /
C[C@@H]1CN([C@@H](C)CO)C(=O)c2cccc(NC(=O)C3CCOCC3)c2O[C@H]1CN(C)Cc1ccc(C(=O)Nc2ccccc2N)cc1 | 6 | / | -67 | 107* | 105* | 83 | 14 | 13
COc1ccc(NC(=O)Cn2cnc3sc(-c4ccccc4)cc3c2=O)c([N+](=O)[O-])c1 | / | 0 | / | / | / | / | / | /
C/C=C/c1ccc([C@H]2[C@@H](CO)N3CCCCN(S(=O)(=O)c4ccc(OC)cc4)C[C@@H]23)cc1 | 0 | / | -15 | 95* | 111* | 69 | 0 | 55*
COc1ccc(C)cc1S(=O)(=O)N1CCC(C(=O)Nc2cc(Cl)ccc2Cl)CC1 | / | 0 | / | / | / | / | / | /
CN(C)CC#Cc1ccc([C@@H]2[C@H](CO)N3CCCCN(S(=O)(=O)c4ccccc4F)C[C@@H]23)cc1 | 3 | / | -48 | 103* | 110* | 8 | 13 | 76*
C[C@@H]1CCCCO[C@@H](CN(C)C(=O)Nc2ccccc2)[C@@H](C)CN([C@@H](C)CO)C(=O)c2cc(NC(=O)Nc3ccc(F)cc3)ccc2O1 | -1 | 3 | / | / | / | / | / | /
Cc1ccc(S(=O)(=O)N(C)C[C@H]2Oc3cc(-c4cccc(F)c4)ccc3S(=O)(=O)N([C@H](C)CO)C[C@H]2C)cc1 | 0 | -1 | -7 | 121* | 102* | 94 | 24 | 43*
CC(C)(O)C#Cc1ccc([C@@H]2[C@H]3CN(C(=O)c4cccc(F)c4)CCCCN3[C@H]2CO)cc1 | 0 | / | 12 | 91 | / | / | / | /
CC(Oc1ccccc1)C(=O)Nc1cc([N+](=O)[O-])ccc1O (stereo not given) | / | 0 | / | / | / | / | / | /
Cn1cnc(S(=O)(=O)N2CCCCN3[C@H](CO)[C@@H](c4ccc(-c5cccc(F)c5)cc4)[C@@H]3C2)c1 | -1 | / | 41 | 103* | 104* | 1 | 22 | 64*
C[C@H]1CCCCO[C@@H](CN(C)Cc2ccccc2)[C@@H](C)CN([C@@H](C)CO)C(=O)c2cc(NC(=O)Nc3cccc4ccccc34)ccc2O1 | 1 | -23 | -25 | 109* | ? | 100* | 15 | 38*
Cc1ccc(OCC(=O)Nc2sc3c(c2C(N)=O)CCCC3)cc1 | / | 0 | / | / | / | / | / | /
O=S(=O)(c1ccccc1)N1CCCCN2[C@H](C1)[C@H](c1ccc(C#CC3CCCC3)cc1)[C@@H]2CO | 11 | / | -1 | 93 | / | / | / | /
COc1ccc(S(=O)(=O)N(C)C[C@@H]2Oc3cc(C4=CCCC4)ccc3S(=O)(=O)N([C@H](C)CO)C[C@@H]2C)cc1 | 0 | 0 | -38 | 120* | 101* | 78 | 34 | 49*
CC(C)C#Cc1cnc2c(c1)C(=O)N([C@@H](C)CO)C[C@H](C)[C@@H](CN(C)Cc1cncnc1)O2 | -2 | 0 | 22 | 97* | 99* | 11 | -16 | 11
Cc1ccc(S(=O)(=O)Nc2ccc3c(c2)C(=O)N([C@H](C)CO)C[C@@H](C)[C@H](CN(C)S(=O)(=O)c2ccccc2)OCCCC[C@H](C)O3)cc1 | 0 | / | -44 | 105* | 108* | 73 | -12 | 1
SMILES | KDM4C inh | IDH1 mut inh | Pf Dd2 growth | T cruzi growth-1 | T cruzi growth-2 | T cruzi growth-3 | NIH3T3 tox | NIH3T3 tox 2
O=C(c1cccc(F)c1)N1CCCCN2[C@H](CO)[C@H](c3ccc(-c4ccc(F)cc4)cc3)[C@@H]2C1 | / | / | 11 | 111* | 110* | 95* | 23 | 65*
C/C=C/c1ccc2c(c1)O[C@H](CN(C)Cc1ccccc1)[C@@H](C)CN([C@H](C)CO)S2(=O)=O | 1 | -3 | -26 | 86 | / | / | / | /
CN(C)C(=O)c1cccc(-c2ccc3c(c2)[C@H]2[C@H](CCN2C(=O)c2ccccc2F)[C@H](CO)N3)c1 | 1 | / | -10 | 99* | 103* | 83 | -7 | 15
CC(C)CC#Cc1cnc2c(c1)C(=O)N([C@@H](C)CO)C[C@@H](C)[C@H](CN(C)Cc1cccc(F)c1)O2 | -2 | -1 | -58 | 103* | 104* | 83 | 27 | 107*
N#C[C@H]1[C@@H](c2ccc(C3=CCCCC3)cc2)[C@@H](CO)N1C(=O)NC1CCCC1 | 3 | / | -41 | / | / | / | / | /
C[C@H](CO)N1C[C@H](C)[C@@H](CN(C)C(=O)Nc2ccccc2)Oc2cc(C#Cc3ccccc3)ccc2S1(=O)=O | -2 | 0 | -40 | 118* | 105* | 68 | -9 | -9
N#Cc1ccc(-c2ccc3c(c2)[C@H]2[C@H](CCN2C(=O)C2CCC2)[C@@H](CO)N3)cc1 | -2 | / | -55 | / | / | / | / | /
COC(=O)c1c(-c2ccc(F)cc2)csc1NC(=O)CSc1ncnc2sc3c(c12)CCC3 | / | 0 | / | / | / | / | / | /
O=c1[nH]c(CSc2nnc(-c3ccccc3)o2)nc2ccccc12 | / | -1 | / | / | / | / | / | /

Screens from PubChem BioAssay.
